Data set [1] has as its system Murid betaherpesvirus 1. In words: Antiviral activity against MCMV infected in BALB/c mouse assessed as decrease in virus-induced mortality at 16.7 mg/kg, po qd for 5 days administered 24 hrs after viral infection (reference value: 67%). Also noted: scale not given: the % may be the effect or the level left. It counts as functional. In short, it runs like this:
(§1)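 Female BALB/c mice (3 weeks, 15/group) were inoculated ip with MCMV Smith at about LD90. Oral dosing of 0.2 mL in 0.4% CMC ran once daily for 5 days, starting 24 or 48 h post-inoculation. Mice were observed daily for 21 days. Mortality was compared with CMC placebo by Fisher's exact test.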

Data set [2] relates to Murid betaherpesvirus 1. In words: Antiviral activity against MCMV infected in BALB/c mouse assessed as decrease in virus-induced mean day of death at 50 mg/kg, po qd for 5 days administered 48 hrs after viral infection (reference value: 5.1 +/- 0.9 days). The format is functional.
Data set [3] concerns Murid betaherpesvirus 1. In words: Antiviral activity against MCMV infected in BALB/c mouse assessed as decrease in virus-induced mortality at 5.6 mg/kg, po qd for 5 days administered 24 hrs after viral infection (reference value: 67%). It counts as functional. Also noted: scale not given: the % may be the effect or the level left. Summed up: as §1
In a further data set the test system is Cowpox virus. In words: Antiviral activity against Cowpox virus infected in HFF assessed as reduction in virus induced cytopathic effect at 100 uM. It counts as functional, organism-based. A general note: Cytopathic effects are the visible damage that an infection or toxin causes in cultured cells.
The subject of a further data set is Human alphaherpesvirus 2. Briefly: Antiviral activity against HSV2 infected in HFF assessed as reduction in virus induced cytopathic effect. It counts as functional, organism-based.
The subject of data set [4] is Mus musculus. In words: Toxicity in BALB/c mouse assessed as body weight loss at 50 mg/kg, po qd for 5 days relative to control. On the set-up: dose 50 mg/kg, route oral. The conditions noted are these: in vivo, 120 h. It counts as organism-based. Summed up:
(§2)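 Uninfected female BALB/c mice, 3 weeks old, in groups of 5. Compound suspended in 0.4% carboxymethylcellulose and given orally in 0.2 mL once daily for 5 days at 50, 16.7 or 5.6 mg/kg. Mean group body weight tracked over days 1–5 plus day 6 recovery. Clinical signs (ruffled coat, behaviour) were observed. Comparison was with vehicle-treated or untreated mice.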

The subject of data set [5] is Murid betaherpesvirus 1. Briefly: Antiviral activity against MCMV infected in BALB/c mouse assessed as decrease in virus-induced mortality at 16.7 mg/kg, po qd for 5 days administered 48 hrs after viral infection (reference value: 100%). It counts as functional. On the set-up: scale not given: the % may be the effect or the level left. In short, it runs like this:
as §1

In data set [6] the test system is Human betaherpesvirus 5. Briefly: Antiviral activity against HCMV Toledo infected in human thymus/liver tissue xenografted in SCID mouse assessed as mean log10 genome equivalents/animal at 12.5 mg/kg, po qd for 28 days by RT-PCR analysis (reference value: 3.73 +/- 0.784). It counts as functional, strain Toledo.
Data set [7] concerns Mus musculus. In words: Toxicity in BALB/c mouse assessed as ruffled coat appearance at 5.6 mg/kg, po qd for 5 days relative to control. It counts as organism-based. Also noted: dose 5.6 mg/kg, route oral. Conditions: in vivo, 120 h. Summed up:
as §2

Data set [8] deals with Mus musculus. In words: Toxicity in BALB/c mouse assessed as ruffled coat appearance at 16.7 mg/kg, po qd for 5 days relative to control. On the set-up: dose 16.7 mg/kg, route oral. Conditions: in vivo, 120 h. The format is organism-based. In short, it runs like this:
as §2

The test system of data set [9] is Mus musculus. In words: Toxicity in BALB/c mouse assessed as changes in behavior at 16.7 mg/kg, po qd for 5 days relative to control. The format is organism-based. Conditions: in vivo, 120 h. Also noted: dose 16.7 mg/kg, route oral. In short, it runs like this:
as §2

In data set [10] the test system is Human betaherpesvirus 5. Briefly: Antiviral activity against HCMV Toledo infected in human thymus/liver tissue xenografted in SCID mouse assessed as decrease in viral infection at 12.5 mg/kg, po qd for 28 days measured on day 35 by RT-PCR analysis (reference value: 67%). Also noted: scale not given: the % may be the effect or the level left. The format is functional, strain Toledo. A general note: Xenograft models place foreign cells or tissue in a host animal.

Data set [11] relates to Human betaherpesvirus 5. In words: Antiviral activity against HCMV Toledo infected in human thymus/liver tissue xenografted in SCID mouse assessed as mean log10 genome equivalents/animal at 6.25 mg/kg, po qd for 28 days measured on day 35 by RT-PCR analysis (reference value: 3.28 +/- 1.422). It counts as functional, strain Toledo.
Data set [12] in a line: Cytotoxicity against human Akata cells. It counts as cell-based.
Data set [13] relates to Human betaherpesvirus 5. In words: Antiviral activity against HCMV Toledo infected in human thymus/liver tissue xenografted in SCID mouse assessed as mean log10 genome equivalents/animal at 6.25 mg/kg, po qd for 14 days by RT-PCR analysis (reference value: 3.50 +/- 0.878). The format is functional, strain Toledo.
Data set [14] deals with Human betaherpesvirus 5. Briefly: Antiviral activity against HCMV Toledo infected in human thymus/liver tissue xenografted in SCID mouse assessed as mean log10 genome equivalents/animal at 12.5 mg/kg, po qd for 14 days by RT-PCR analysis (reference value: 3.50 +/- 0.878). The format is functional, strain Toledo.
Data set [15] has as its system Human betaherpesvirus 5. In words: Antiviral activity against HCMV Toledo infected in human thymus/liver tissue xenografted in SCID mouse assessed as decrease in viral infection at 12.5 mg/kg, po qd for 21 days by RT-PCR analysis (reference value: 92%). The format is functional, strain Toledo. Also noted: scale not given: the % may be the effect or the level left.

For one compound, Activity, EC50 and CC50 results are on record in ChEMBL document CHEMBL2010769, “Synthesis and antiviral activity of 6-deoxycyclopropavir, a new prodrug of cyclopropavir” (Bioorg Med Chem, 2012).

The source made the active and inactive calls. The rule behind the calls is not given here.

Regarding `Nc1ncc2ncn(/C=C3/CC3(CO)CO)c2n1`, the Activity stood at 0% in the data set on Murid betaherpesvirus 1 [1]; 11.9 days with Murid betaherpesvirus 1 [2]; 7% in the data set on Murid betaherpesvirus 1 [3]; 17% with Mus musculus [4]; 7% in the data set on Murid betaherpesvirus 1 [5]; 2.76 in the data set on Human betaherpesvirus 5 [6]. The Activity entry with Mus musculus [7] is recorded as “Non-toxic”; with Mus musculus [8], “Non-toxic”; in the data set on Mus musculus [9], “Non-toxic”; with Human betaherpesvirus 5 [10], 83%; in the data set with Human betaherpesvirus 5 [11], 3.32; in the data set on Human betaherpesvirus 5 [13], 3.9. Further, the values for the Activity in the data set on Human betaherpesvirus 5 [14] and in the data set with Human betaherpesvirus 5 [15] were 3.03 and 82%, respectively. The result in the data set with Cowpox virus was inactive. In addition, in the data set with Human alphaherpesvirus 2, the EC50 is over 300 µM. In addition, in data set [12], the midpoint of cytotoxicity, the CC50, lay at 71 µM.

Broadly, the EC50 is the midpoint of the concentration-response curve. Broadly, the CC50 is the concentration giving 50% cytotoxicity.
